Each block holds one molecule with its values, some of them ahead of it. The source made the active and inactive calls. The calls are words filed in the database; no cut-off is given here.
How the values were obtained:
HCT-116 [1] = assay: Effect on histone H3 expression level in human HCT116 cells measured after 24 hrs by Western blot analysis; assay type: functional, cell-based
Mus musculus [2] = assay: Increase in LIFR expression in tumor tissue of BALB/cAnNCrl mouse xenografted with human HCT116 cells at 30 mg/kg, po administered on day 1 to day 19 measured on day 19 by immunohistochemical analysis; assay type: functional, organism-based
Method in brief: (§1)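 HCT-116 xenograft mice were dosed orally at 15 or 30 mg/kg, or 30 mg/kg for reference agents, for 19 days, with vehicle or saline controls. Tumor sections were stained for Ki-67, c-Myc, Ac-H3, BRD4, LC3-II, LIFR and p-STAT3 by immunohistochemistry, and TUNEL staining was used as the apoptosis marker.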

Mus musculus [3] = assay: Increase in phosphorylated STAT3 expression in tumor tissue of BALB/cAnNCrl mouse xenografted with human HCT116 cells at 30 mg/kg, po administered on day 1 to day 19 measured on day 19 by immunohistochemical analysis; assay type: functional, organism-based; method in brief: as §1
HCT-116 [4] = assay: Antiproliferative activity against human HCT116 cells assessed as reduction in cell viability measured after 24 to 48 hrs by MTT assay; assay type: functional, cell-based
SW-620 = assay: Antiproliferative activity against human SW620 cells assessed as reduction in cell viability measured after 24 to 48 hrs by MTT assay; assay type: functional, cell-based
DLD-1 = assay: Antiproliferative activity against human DLD1 cells assessed as reduction in cell viability measured after 24 to 48 hrs by MTT assay; assay type: functional, cell-based
HCT-116 [5] = assay: Decrease in BRD4 expression in human HCT116 cells incubated for 24 hrs by western blot analysis; assay type: functional, cell-based
[6] = target: T1, Bromodomain-containing protein 4 (Homo sapiens, UniProt O60885); assay: Inhibition of GST-tagged BRD4 bromodomain (unknown origin) using biotinylated histone H4KAc peptide (1 to 21 residues) as substrate by HTRF assay
[7] = target: T1, Bromodomain-containing protein 4; assay: Inhibition of BRD4 in human HCT116 cells assessed as induction of autophagy by measuring p62 degradation at 2 uM measured after 24 hrs by Western blot analysis; assay type: cell-based
Method in brief: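 HCT-116 cells incubated 24 h with test agent at 2.0 µM, alongside 0.5 µM and 10 µM comparator treatments; LC3 and p62 protein detected by western blot.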

Mus musculus [8] = assay: Induction of autophagy in BALB/cAnNCrl mouse xenografted with human HCT116 cells assessed as increase in LC3-II level in tumor tissue at 30 mg/kg, po administered on day 1 to day 19 measured on day 19 by immunohistochemical analysis; assay type: functional, organism-based; method in brief: as §1
[9] = target: T1, Bromodomain-containing protein 4; assay: Inhibition of BRD4 in human HCT116 cells assessed as activation of IL6-JAK-STAT signaling pathway by measuring increase in IL6 mRNA level at 2 uM after 24 hrs by RT-PCR analysis; assay type: cell-based
Method in brief: (§2)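 HCT-116 cells were incubated for 24 hours with the test agents at 0.5, 2.0 or 10 μM. IL6, OSM, LIF and CTF1 mRNA levels were then measured.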

[10] = target: T1, Bromodomain-containing protein 4; assay: Inhibition of BRD4 in human HCT116 cells assessed as activation of IL6-JAK-STAT signaling pathway by measuring increase in OSM mRNA level at 2 uM after 24 hrs by RT-PCR analysis; assay type: cell-based; method in brief: as §2
[11] = target: T1, Bromodomain-containing protein 4; assay: Inhibition of BRD4 in human HCT116 cells assessed as activation of IL6-JAK-STAT signaling pathway by measuring increase in LIF mRNA level at 2 uM after 24 hrs by RT-PCR analysis; assay type: cell-based; method in brief: as §2
[12] = target: T1, Bromodomain-containing protein 4; assay: Inhibition of BRD4 in human HCT116 cells assessed as activation of IL6-JAK-STAT signaling pathway by measuring increase in CTF1 mRNA level at 2 uM after 24 hrs by RT-PCR analysis; assay type: cell-based; method in brief: as §2
[13] = target: T1, Bromodomain-containing protein 4; assay: Inhibition of BRD4 in human HCT116 cells assessed as induction of autophagy by measuring LC3-I cleavage to LC3-II at 2 uM measured after 24 hrs by Western blot analysis; assay type: cell-based
Method in brief: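 HCT-116 cells were treated for 24 hours with 0.5 μM, 2.0 μM or 10 μM agents. LC3 (LC3-I to LC3-II conversion) and p62 were then detected by western blot.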

Histone deacetylase 7 = target: T2, Histone deacetylase 7 (Homo sapiens, UniProt Q8WUI4); assay: Inhibition of HDAC7 (unknown origin) using biotinylated histone H3 KAc peptide (1 to 21 residues) as substrate by HTRF assay
T2 sequence (Q8WUI4 whole entry): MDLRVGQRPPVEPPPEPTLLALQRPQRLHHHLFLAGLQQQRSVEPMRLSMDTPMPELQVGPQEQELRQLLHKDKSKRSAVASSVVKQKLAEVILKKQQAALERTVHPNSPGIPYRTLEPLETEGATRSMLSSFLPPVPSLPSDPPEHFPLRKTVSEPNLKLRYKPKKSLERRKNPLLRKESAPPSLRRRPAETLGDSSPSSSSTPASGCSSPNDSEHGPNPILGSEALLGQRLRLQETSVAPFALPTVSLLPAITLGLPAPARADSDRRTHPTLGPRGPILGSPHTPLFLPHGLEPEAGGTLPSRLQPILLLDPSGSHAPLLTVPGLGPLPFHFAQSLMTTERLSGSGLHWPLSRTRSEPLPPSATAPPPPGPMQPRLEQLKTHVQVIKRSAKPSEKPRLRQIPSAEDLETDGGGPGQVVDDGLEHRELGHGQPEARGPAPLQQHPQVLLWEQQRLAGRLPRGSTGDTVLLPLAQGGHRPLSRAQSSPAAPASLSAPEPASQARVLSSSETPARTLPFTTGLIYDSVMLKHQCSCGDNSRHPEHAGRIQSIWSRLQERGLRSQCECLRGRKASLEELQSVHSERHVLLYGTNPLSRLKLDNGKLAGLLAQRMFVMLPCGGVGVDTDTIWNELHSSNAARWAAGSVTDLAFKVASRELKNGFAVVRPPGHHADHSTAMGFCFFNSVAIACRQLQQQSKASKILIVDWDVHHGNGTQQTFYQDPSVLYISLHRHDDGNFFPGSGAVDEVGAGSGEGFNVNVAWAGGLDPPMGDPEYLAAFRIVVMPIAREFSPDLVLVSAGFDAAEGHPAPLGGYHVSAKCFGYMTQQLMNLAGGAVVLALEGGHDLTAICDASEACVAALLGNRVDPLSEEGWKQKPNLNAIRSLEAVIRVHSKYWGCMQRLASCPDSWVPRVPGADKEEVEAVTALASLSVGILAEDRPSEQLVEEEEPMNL

[14] = target: T3, Protein deacetylase HDAC6 (Homo sapiens, UniProt Q9UBN7); assay: Inhibition of HDAC6 (unknown origin) using biotinylated histone H3 KAc peptide (1 to 21 residues) as substrate by HTRF assay
T3 sequence (Q9UBN7 whole entry): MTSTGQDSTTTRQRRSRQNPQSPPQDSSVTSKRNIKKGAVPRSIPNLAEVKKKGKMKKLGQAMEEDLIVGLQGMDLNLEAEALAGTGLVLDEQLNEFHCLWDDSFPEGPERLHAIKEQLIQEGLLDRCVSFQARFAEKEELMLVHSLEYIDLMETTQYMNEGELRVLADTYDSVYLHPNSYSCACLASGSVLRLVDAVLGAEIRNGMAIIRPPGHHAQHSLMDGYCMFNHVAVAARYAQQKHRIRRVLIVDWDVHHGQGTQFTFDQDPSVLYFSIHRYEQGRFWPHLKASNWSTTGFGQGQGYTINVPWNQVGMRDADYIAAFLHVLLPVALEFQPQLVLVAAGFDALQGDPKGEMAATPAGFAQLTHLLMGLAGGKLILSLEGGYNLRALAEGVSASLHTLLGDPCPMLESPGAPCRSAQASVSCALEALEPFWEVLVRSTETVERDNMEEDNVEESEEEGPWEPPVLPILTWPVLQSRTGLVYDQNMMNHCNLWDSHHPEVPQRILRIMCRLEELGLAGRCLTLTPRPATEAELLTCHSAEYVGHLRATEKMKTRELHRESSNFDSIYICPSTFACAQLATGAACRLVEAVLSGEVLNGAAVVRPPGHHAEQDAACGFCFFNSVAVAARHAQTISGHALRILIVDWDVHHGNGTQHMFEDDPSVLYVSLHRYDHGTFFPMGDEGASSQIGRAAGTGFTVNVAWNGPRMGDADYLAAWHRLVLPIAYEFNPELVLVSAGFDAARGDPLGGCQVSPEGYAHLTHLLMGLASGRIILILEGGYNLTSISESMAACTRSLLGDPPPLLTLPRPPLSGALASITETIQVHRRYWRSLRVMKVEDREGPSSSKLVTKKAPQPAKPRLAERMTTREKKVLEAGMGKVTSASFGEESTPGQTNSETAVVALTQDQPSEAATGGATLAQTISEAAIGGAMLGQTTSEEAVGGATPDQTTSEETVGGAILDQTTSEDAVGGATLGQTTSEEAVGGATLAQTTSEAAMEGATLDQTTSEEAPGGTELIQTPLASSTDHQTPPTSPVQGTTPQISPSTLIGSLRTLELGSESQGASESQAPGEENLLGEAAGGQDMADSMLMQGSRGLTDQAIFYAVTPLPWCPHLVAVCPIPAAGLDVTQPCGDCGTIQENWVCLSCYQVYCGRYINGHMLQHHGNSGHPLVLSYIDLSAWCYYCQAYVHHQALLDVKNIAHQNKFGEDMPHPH

Histone deacetylase 2 = Histone deacetylase 2 (Homo sapiens, UniProt Q92769)
Sequence of Histone deacetylase 2 (Q92769 whole entry): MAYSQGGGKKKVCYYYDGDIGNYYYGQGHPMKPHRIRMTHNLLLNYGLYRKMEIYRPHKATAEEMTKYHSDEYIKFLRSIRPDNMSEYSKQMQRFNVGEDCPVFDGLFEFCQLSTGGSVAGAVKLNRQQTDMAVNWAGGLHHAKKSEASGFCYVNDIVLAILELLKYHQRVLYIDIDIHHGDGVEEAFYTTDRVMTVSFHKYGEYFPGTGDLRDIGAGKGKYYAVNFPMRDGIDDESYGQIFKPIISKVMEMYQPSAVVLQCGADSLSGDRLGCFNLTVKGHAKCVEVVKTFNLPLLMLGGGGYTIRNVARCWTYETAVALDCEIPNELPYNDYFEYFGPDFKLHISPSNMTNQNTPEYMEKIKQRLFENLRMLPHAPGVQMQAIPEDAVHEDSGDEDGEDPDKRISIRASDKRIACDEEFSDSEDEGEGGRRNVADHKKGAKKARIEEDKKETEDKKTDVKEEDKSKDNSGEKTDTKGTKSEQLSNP

SMILES: O=C(CCCCCCC(=O)Nc1ccccc1)NO
Activity (HCT-116 [1]): inactive
Activity (Mus musculus [2]): Active
Activity (Mus musculus [3]): Active

IC50 (HCT-116 [4]): 12.8 µM
IC50 (SW-620): > 10 µM
IC50 (DLD-1): > 10 µM
SMILES: COc1cc(OC)c2c(=O)[nH]c(-c3cc(C)c(OCCO)c(C)c3)nc2c1 [APABETALONE]
Activity (HCT-116 [1]): inactive
inhibition (HCT-116 [5]): Active

IC50 [6]: 850 nM
IC50 (HCT-116 [4]): 1.33 µM
inhibition [7]: Active
inhibition [9]: inactive
inhibition [10]: inactive
inhibition [11]: inactive
inhibition [12]: inactive
inhibition [13]: Active
SMILES: Cc1cc(-c2nc3sc4c(c3c(=O)[nH]2)CCN(C)C4)cc(C)c1O
Activity (Mus musculus [8]): Active

IC50 [6]: > 10000 nM
IC50 (HCT-116 [4]): 18 µM
IC50 (SW-620): 9.86 µM
IC50 (DLD-1): 19.6 µM
IC50 (Histone deacetylase 7): > 10 µM
IC50 [14]: 464 nM
IC50 (Histone deacetylase 2): 282 nM
SMILES: Cc1noc(C)c1-c1nc2sc3c(c2c(=O)[nH]1)CCN(CCCC(=O)NO)C3
